{"source": "ChEMBL document CHEMBL1135218", "about": "“Structure-based design, synthesis, and biological evaluation of irreversible human rhinovirus 3C protease inhibitors. Part 7: structure-activity studies of bicyclic 2-pyridone-containing peptidomimetics” (Bioorg Med Chem Lett, 2002)", "key": {"HeLa [1]": {"tested_on": "HeLa", "assay": "Compound was tested for the antirhinoviral activity against human rhinovirus (HRV-14) infected H1HeLa cells", "assay_type": "functional, cell-based"}, "HeLa [2]": {"tested_on": "HeLa", "assay": "Cytotoxic concentration against uninfected H1HeLa cell line", "assay_type": "functional", "details": "Homo sapiens"}, "[3]": {"molecular_target": "T1, Human rhinovirus A protease (Human rhinovirus sp.) (UniProt Q4U254)", "T1 sequence (whole entry)": "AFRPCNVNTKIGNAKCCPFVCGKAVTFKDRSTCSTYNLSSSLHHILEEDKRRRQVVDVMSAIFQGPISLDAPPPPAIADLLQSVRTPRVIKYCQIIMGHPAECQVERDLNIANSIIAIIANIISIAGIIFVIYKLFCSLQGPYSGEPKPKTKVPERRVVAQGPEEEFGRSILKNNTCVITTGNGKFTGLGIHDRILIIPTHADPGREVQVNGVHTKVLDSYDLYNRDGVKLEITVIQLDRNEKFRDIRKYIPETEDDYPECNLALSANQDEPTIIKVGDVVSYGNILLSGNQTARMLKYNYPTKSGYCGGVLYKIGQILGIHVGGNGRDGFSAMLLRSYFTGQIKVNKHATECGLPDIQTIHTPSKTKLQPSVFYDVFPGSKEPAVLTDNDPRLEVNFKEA", "assay": "The compound was tested for the inhibitory activity against human rhinovirus-14 3C Protease", "how_it_was_run": "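HRV-14 3C protease was exposed to the irreversible inhibitor. Inactivation was expressed as the second-order rate constant kobs/[I] in M-1 s-1.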"}, "HeLa [4]": {"tested_on": "HeLa", "assay": "(§1) Tested for antirhinoviral activity of compound against HRV 25 infected H1HeLa cells; Cytotoxicity at > 10 uM", "assay_type": "functional, cell-based", "details": "Homo sapiens"}, "HeLa [5]": {"tested_on": "HeLa", "assay": "(§2) Tested for antirhinoviral activity of compound against HRV 3 infected H1HeLa cells; Cytotoxicity at > 10 uM", "assay_type": "functional, cell-based", "details": "Homo sapiens"}, "HeLa [6]": {"tested_on": "HeLa", "assay": "(§3) Tested for antirhinoviral activity of compound against HRV 39 infected H1HeLa cells; Cytotoxicity at > 10 uM", "assay_type": "functional, cell-based", "details": "Homo sapiens"}, "HeLa [7]": {"tested_on": "HeLa", "assay": "(§4) Tested for antirhinoviral activity of compound against HRV 87 infected H1HeLa cells; Cytotoxicity at > 10 uM", "assay_type": "functional, cell-based", "details": "Homo sapiens"}, "HeLa [8]": {"tested_on": "HeLa", "assay": "(§5) Tested for antirhinoviral activity of compound against HRV 10 infected H1HeLa cells; Cytotoxicity at > 10 uM", "assay_type": "functional", "details": "Homo sapiens"}, "HeLa [9]": {"tested_on": "HeLa", "assay": "(§6) Tested for antirhinoviral activity of compound against HRV 14 infected H1HeLa cells; Cytotoxicity at > 10 uM", "assay_type": "functional", "details": "Homo sapiens"}, "HeLa [10]": {"tested_on": "HeLa", "assay": "(§7) Tested for antirhinoviral activity of compound against HRV 16 infected H1HeLa cells; Cytotoxicity at > 10 uM", "assay_type": "functional", "details": "Homo sapiens"}, "HeLa [11]": {"tested_on": "HeLa", "assay": "(§8) Tested for antirhinoviral activity of compound against HRV 2 infected H1HeLa cells; Cytotoxicity at > 10 uM", "assay_type": "functional", "details": "Homo sapiens"}, "HeLa [12]": {"tested_on": "HeLa", "assay": "as §1", "assay_type": "functional", "details": "Homo sapiens"}, "HeLa [13]": {"tested_on": "HeLa", "assay": "as §2", "assay_type": "functional", "details": "Homo sapiens"}, "HeLa [14]": {"tested_on": "HeLa", "assay": "as §3", "assay_type": "functional", "details": "Homo sapiens"}, "HeLa [15]": {"tested_on": "HeLa", "assay": "as §4", "assay_type": "functional", "details": "Homo sapiens"}, "HeLa [16]": {"tested_on": "HeLa", "assay": "as §5", "assay_type": "functional, cell-based", "details": "Homo sapiens"}, "HeLa [17]": {"tested_on": "HeLa", "assay": "as §6", "assay_type": "functional, cell-based", "details": "Homo sapiens"}, "HeLa [18]": {"tested_on": "HeLa", "assay": "as §7", "assay_type": "functional, cell-based", "details": "Homo sapiens"}, "HeLa [19]": {"tested_on": "HeLa", "assay": "as §8", "assay_type": "functional, cell-based", "details": "Homo sapiens"}, "HeLa [20]": {"tested_on": "HeLa", "assay": "Tested for antirhinoviral activity of compound against HRV 9 infected H1HeLa cells; Cytotoxicity at > 10 uM", "assay_type": "functional", "details": "Homo sapiens"}, "HeLa [21]": {"tested_on": "HeLa", "assay": "Tested for antirhinoviral activity of compound against HRV 9 infected H1HeLa cells", "assay_type": "functional, cell-based", "details": "Homo sapiens"}}, "data": [{"smiles": "CCOC(=O)/C=C/[C@H](CCC(N)=O)NC(=O)[C@@H]1CCc2ccc(NC(=O)OCc3ccccc3)c(=O)n21", "values": [{"measurement": "EC50", "setting": "HeLa [1]", "value": 9, "unit": "µM"}, {"measurement": "CC50", "setting": "HeLa [2]", "value": "> 100", "unit": "µM"}, {"measurement": "K obs / 1", "setting": "[3]", "value": 4540, "unit": "M⁻¹ s⁻¹"}]}, {"smiles": "CCOC(=O)/C=C/[C@H](C[C@@H]1CCNC1=O)NC(=O)[C@@H]1CCc2ccc(NC(=O)c3cc(C)on3)c(=O)n21", "values": [{"measurement": "EC50", "setting": "HeLa [4]", "value": 162, "unit": "nM"}, {"measurement": "EC50", "setting": "HeLa [5]", "value": 43, "unit": "nM"}, {"measurement": "EC50", "setting": "HeLa [6]", "value": 16, "unit": "nM"}, {"measurement": "EC50", "setting": "HeLa [7]", "value": 58, "unit": "nM"}, {"measurement": "EC90", "setting": "HeLa [8]", "value": 175, "unit": "nM"}, {"measurement": "EC90", "setting": "HeLa [9]", "value": 298, "unit": "nM"}, {"measurement": "EC90", "setting": "HeLa [10]", "value": 303, "unit": "nM"}, {"measurement": "EC90", "setting": "HeLa [11]", "value": 119, "unit": "nM"}, {"measurement": "EC90", "setting": "HeLa [12]", "value": 616, "unit": "nM"}, {"measurement": "EC90", "setting": "HeLa [13]", "value": 133, "unit": "nM"}, {"measurement": "EC90", "setting": "HeLa [14]", "value": 152, "unit": "nM"}, {"measurement": "EC90", "setting": "HeLa [15]", "value": 110, "unit": "nM"}, {"measurement": "EC50", "setting": "HeLa [1]", "value": 0.162, "unit": "µM"}, {"measurement": "EC50", "setting": "HeLa [16]", "value": 41, "unit": "nM"}, {"measurement": "EC50", "setting": "HeLa [17]", "value": 162, "unit": "nM"}, {"measurement": "EC50", "setting": "HeLa [18]", "value": 72, "unit": "nM"}, {"measurement": "EC50", "setting": "HeLa [19]", "value": 37, "unit": "nM"}, {"measurement": "CC50", "setting": "HeLa [2]", "value": "> 10", "unit": "µM"}, {"measurement": "K obs / 1", "setting": "[3]", "value": 177000, "unit": "M⁻¹ s⁻¹"}, {"measurement": "EC90", "setting": "HeLa [20]", "value": 257, "unit": "nM"}, {"measurement": "EC50", "setting": "HeLa [21]", "value": 121, "unit": "nM"}]}, {"smiles": "CCOC(=O)/C=C/[C@H](CCC(N)=O)NC(=O)[C@@H]1CS[C@H]2CC[C@H](NC(=O)OCc3ccccc3)C(=O)N21", "values": [{"measurement": "EC50", "setting": "HeLa [1]", "value": "> 10", "unit": "µM"}, {"measurement": "CC50", "setting": "HeLa [2]", "value": "> 10", "unit": "µM"}, {"measurement": "K obs / 1", "setting": "[3]", "value": 26, "unit": "M⁻¹ s⁻¹"}]}, {"smiles": "CCOC(=O)/C=C/[C@H](CCC(N)=O)NC(=O)Cn1cccc(NC(=O)OCc2ccccc2)c1=O", "values": [{"measurement": "EC50", "setting": "HeLa [1]", "value": "> 10", "unit": "µM"}, {"measurement": "CC50", "setting": "HeLa [2]", "value": "> 10", "unit": "µM"}, {"measurement": "K obs / 1", "setting": "[3]", "value": 348, "unit": "M⁻¹ s⁻¹"}]}, {"smiles": "CCOC(=O)/C=C/[C@H](CCC(N)=O)NC(=O)[C@H](Cc1ccccc1)n1cccc(NC(=O)OCc2ccccc2)c1=O", "values": [{"measurement": "EC50", "setting": "HeLa [1]", "value": 0.033, "unit": "µM"}, {"measurement": "CC50", "setting": "HeLa [2]", "value": 50, "unit": "µM"}, {"measurement": "K obs / 1", "setting": "[3]", "value": 114000, "unit": "M⁻¹ s⁻¹"}]}]}
